Where two headings read alike, the source gives them in different places.
What was measured:
BCRP = conditions: cited from earlier work
[1] = Small-animal PET imaging of [11C]-1 in wild-type and transporter knockout mice; assay type: in vivo; conditions: for Brain AUC / Brain-blood ratio, 25 min / Brain concentration, 25 min: total radioactivity, mean±SD; for Brain AUC: 0-60 min; for Brain AUC / Brain concentration, 25 min: n=3; for AUC of brain TACs, fold higher compared to wild-type animals: p=0.0495
Procedure, shortened: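 Female mice, 25-30 g, three per genotype. Isoflurane 2.5% to induce, 1.5-2% by mask to maintain, warmed to about 38°C. About 0.1 mL radiotracer (28±16 MBq) into the lateral tail vein. Whole-brain PET TACs as %ID/g; AUC from zero to the last time point. Brain %ID/g at 25 min divided by whole-blood %ID/g from a separate group (one mouse per genotype) gives brain-blood ratio. Mean±SD; Mann-Whitney U versus wild-type.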

[2] = assay type: in vivo, mice; conditions: for total plasma radioactivity recovered in SPE fraction 3 (MeOH) / percentage of unchanged [11C]-1 in mouse plasma / Blood concentration, 25 min: n=1; for percentage of unchanged [11C]-1 in mouse plasma: 25 min after tracer injection; for percentage of total brain radioactivity in the form of unchanged [11C]-1: brain tissue extract, HPLC system A; for Blood concentration, 25 min: total radioactivity; for mean brain-to-plasma ratio of unchanged [11C]-1, fold higher compared to wild-type animals: 25 min, p=0.0495; for Kp at 25 min: mouse, brain and plasma, intravenous, Brain-plasma ratio of unchanged [11C]-1, 25 min, mean±SD
Procedure, shortened: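 Female mice, 25-30 g, one per genotype, given radiotracer i.v. At 25 min: cardiac blood into heparin, spun 3,000×g, 5 min, 21°C, for plasma. Blood and plasma weighed, gamma-counted (cross-calibrated with PET), decay-corrected, %ID/g. Plasma spiked with unlabelled carrier, acidified, run through tC18 SPE (H2O wash, MeOH elution). H2O and MeOH fractions went to reversed-phase HPLC (pH 5.0, 35°C) and Aminex HPLC, UV 227 nm. Brain homogenised in saline, CH3CN-extracted, supernatant HPLC.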

[3] = Stability testing in formulation solution for i.v. injection; assay type: physicochemical; conditions: at least 2 h at room temperature; 0.9% aq. saline/ethanol/polyethylene glycol 300; HPLC system A
[4] = Stability testing in mouse plasma in vitro; assay type: in vitro ADME; conditions: 37°C, 30 min, SPE/HPLC
Procedure, shortened: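 Citrated mouse plasma (0.5 mL) mixed with 20 µL formulated radiotracer (about 40 MBq). Held 30 min at 37°C in a shaking water bath. Then C18 solid-phase extraction: acidified load, H2O wash, MeOH elution. Fractions analysed by radio-HPLC, reversed-phase column, CH3CN/MeOH/NH4OAc pH 5.0, UV 227 nm, to find the polar labelled species.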

[5] = rats; time course of a 1 h PET scan; cited from earlier work
[6] = Bcrp1(−/−) mice, 25 min after injection
[7] = Mdr1a/b(−/−) mice, 25 min after injection
[8] = wild-type mice, 25 min after injection

Q: For `COC(=O)c1ccc(C(=O)Nc2ccc(CCN3CCc4cc(OC)c(OC)cc4C3)cc2)cc1NC(=O)c1ccc2ccccc2n1` [Compound 1, Methyl 4-((4-(2-(6,7-dimethoxy-1,2,3,4-tetrahydroisoquinolin-2-yl)ethyl)phenyl)amino-carbonyl)-2-(quinoline-2-carbonylamino)benzoate], which “selectivity for inhibition of BCRP over P-gp” value (BCRP; in vitro transport assays) is on record?
A: approximately 500 fold

Q: What about the IC50 (BCRP; read-out: half-maximum inhibitory concentration (IC50), BCRP-mediated transport of mitoxantrone, topotecan-resistant MCF-7 breast cancer cells) of the same molecule?
A: 60 nM

Q: Which “Brain AUC” value ([1]; Bcrp1(−/−) mice) does the source give for `COc1cc2c(cc1OC)CN(CCc1ccc(NC(=O)c3ccc(C(=O)O[11CH3])c(NC(=O)c4ccc5ccccc5n4)c3)cc1)CC2` [[^11C]-1, [^11C]Methyl 4-((4-(2-(6,7-dimethoxy-1,2,3,4-tetrahydroisoquinolin-2-yl)ethyl)phenyl)amino-carbonyl)-2-(quinoline-2-carbonylamino)benzoate] here?
A: 3.1±0.2 h·%ID/g

Q: And the “Brain-blood ratio, 25 min” value ([1]; Bcrp1(−/−) mice)?
A: 1.6±0.1

Q: And the “Brain concentration, 25 min” value ([1]; Bcrp1(−/−) mice)?
A: 3.5±0.2 %ID/g

Q: What about the “AUC of brain TACs, fold higher compared to wild-type animals” value ([1]; Mdr1a/b(−/−) mice) of the same molecule?
A: 1.3 fold

Q: What about the “Brain AUC” value ([1]; Mdr1a/b(−/−) mice) of the same molecule?
A: 3.6±0.6^† h·%ID/g

Q: And the “Brain-blood ratio, 25 min” value ([1]; Mdr1a/b(−/−) mice)?
A: 1.7±0.3

Q: And the “Brain concentration, 25 min” value ([1]; Mdr1a/b(−/−) mice)?
A: 4.2±0.8 %ID/g

Q: And the “Brain AUC” value ([1]; Mdr1a/b(−/−)Bcrp1(−/−) mice)?
A: 5.1±0.9^† h·%ID/g

Q: What about the “Brain-blood ratio, 25 min” value ([1]; Mdr1a/b(−/−)Bcrp1(−/−) mice) of the same molecule?
A: 3.2±0.6

Q: And the “Brain concentration, 25 min” value ([1]; Mdr1a/b(−/−)Bcrp1(−/−) mice)?
A: 5.8±1.2 %ID/g

Q: And the “AUC of brain TACs, fold higher compared to wild-type animals” value ([1]; triple knockout (Mdr1a/b(−/−)Bcrp1(−/−)) mice)?
A: 1.8 fold

Q: And the “Brain AUC” value ([1]; wild-type mice)?
A: 2.8±0.2 h·%ID/g

Q: What about the “Brain-blood ratio, 25 min” value ([1]; wild-type mice) of the same molecule?
A: 1.5±0.1

Q: What about the “Brain concentration, 25 min” value ([1]; wild-type mice) of the same molecule?
A: 3.2±0.2 %ID/g

Q: And the “total plasma radioactivity recovered in SPE fraction 3 (MeOH)” value [2, 6]?
A: 19%

Q: And the “percentage of unchanged [11C]-1 in mouse plasma” value (“percentage of unchanged” for short) ([2]; Bcrp1(−/−) mice)?
A: 14%

Q: What about the “percentage of total brain radioactivity in the form of unchanged [11C]-1” value (shortened to “percentage … in the form of unchanged [11C]-1”) [2, 6] of the same molecule?
A: 25%

Q: What about the “Blood concentration, 25 min” value ([2]; Bcrp1(−/−) mice) of the same molecule?
A: 2.3 %ID/g

Q: And the “mean brain-to-plasma ratio of unchanged [11C]-1, fold higher compared to wild-type animals” value ([2]; Mdr1a/b(−/−) mice)?
A: 4.8 fold

Q: And the “total plasma radioactivity recovered in SPE fraction 3 (MeOH)” value [2, 7]?
A: 28%

Q: And the “percentage of unchanged” value ([2]; Mdr1a/b(−/−) mice)?
A: 17%

Q: And the “percentage … in the form of unchanged [11C]-1” value [2, 7]?
A: 62%

Q: And the “Blood concentration, 25 min” value ([2]; Mdr1a/b(−/−) mice)?
A: 2.5 %ID/g

Q: And the “mean brain-to-plasma ratio of unchanged [11C]-1, fold higher compared to wild-type animals” value ([2]; Mdr1a/b(−/−)Bcrp1(−/−) mice)?
A: 10.3 fold

Q: What about the “total plasma radioactivity recovered in SPE fraction 3 (MeOH)” value ([2]; Mdr1a/b(−/−)Bcrp1(−/−) mice, 25 min after injection) of the same molecule?
A: 18%

Q: And the “percentage of unchanged” value ([2]; Mdr1a/b(−/−)Bcrp1(−/−) mice)?
A: 11%

Q: What about the “Blood concentration, 25 min” value ([2]; Mdr1a/b(−/−)Bcrp1(−/−) mice) of the same molecule?
A: 1.8 %ID/g

Q: What about the “total plasma radioactivity in the form of unchanged parent” value ([2]; mouse plasma extracts, 25 min after injection, range over the 4 mouse types) of the same molecule?
A: 11-17%

Q: And the Kp at 25 min ([2]; Bcrp1(−/−) mice)?
A: 2.1 ± 0.1

Q: What about the Kp at 25 min ([2]; Mdr1a/b(−/−) mice) of the same molecule?
A: 8.6 ± 1.6

Q: And the Kp at 25 min ([2]; Mdr1a/b(−/−)Bcrp1(−/−) mice)?
A: 18.3 ± 3.7

Q: What about the Kp at 25 min ([2]; wild-type mice) of the same molecule?
A: 1.8 ± 0.1

Q: And the “total plasma radioactivity recovered in SPE fraction 3 (MeOH)” value [2, 8]?
A: 25%

Q: What about the “percentage of unchanged” value ([2]; wild-type mice) of the same molecule?
A: 13%

Q: What about the “percentage … in the form of unchanged [11C]-1” value [2, 8] of the same molecule?
A: 12%

Q: And the “Blood concentration, 25 min” value ([2]; wild-type mice)?
A: 2.1 %ID/g

Q: What about the “stability in formulation solution for i.v. injection” value [3] of the same molecule?
A: 100%

Q: And the “total radioactivity degraded to an unidentified polar radiolabelled species” value [4]?
A: > 98%

Q: With `COc1cc2c(cc1OC)CN(CCc1ccc(NC(=O)c3cc(OC)c(OC)cc3NC(=O)c3cnc4ccccc4c3)cc1)CC2` [tariquidar] as the molecule, how does the metabolism in vivo [5] read?
A: hardly metabolized
